Columns and labels:
[1] = tested on: engineered CYP199A4 peroxygenase variants; test: O-demethylation by the library of engineered CYP199A4 peroxygenase variants; assay type: biochemical, Rhodopseudomonas palustris; settings: H2O2-dependent reaction
[2] = tested on: CYP199A4 F182A/D251H; test: H2O2-dependent O-demethylation, F182A/D251H; assay type: biochemical, Rhodopseudomonas palustris
In short: (§1)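 Enzyme (1 μM) is reacted with methoxy-substituted benzoic acid substrate (2 mM) and H2O2 (10 mM) as sole oxidant, in Tris–HCl pH 7.4 at 30 °C. Demethylation products are quantified chromatographically against a benzophenone internal standard, and activity is expressed as turnover number.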

[3] = tested on: CYP199A4 F182A/D251E; test: H2O2-dependent O-demethylation, F182A/D251E; assay type: biochemical, Rhodopseudomonas palustris
In short: as §1

[4] = tested on: CYP199A4 F182A/P90A; test: H2O2-dependent O-demethylation of benzoic acid derivatives, F182A/P90A; assay type: biochemical, Rhodopseudomonas palustris; settings: catalyzed by F182A/P90A; P450 1 μM, substrate 2 mM, H2O2 10 mM, Tris-HCl pH 7.4, 30 °C
In short: (§2)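 Purified CYP199A4 double mutant (1 μM), a methoxy-substituted benzoic acid substrate (2 mM) and H2O2 (10 mM, the only oxidant) in Tris–HCl pH 7.4 at 30 °C. Demethylation and further-oxidation products are quantified against a benzophenone internal standard and expressed as turnover number per P450.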

[5] = tested on: CYP199A4 (wild type); settings: WT CYP199A4; cited from earlier work
[6] = tested on: CYP199A4 F182A/V355A; test: H2O2-dependent O-demethylation of benzoic acid derivatives, F182A/V355A; assay type: biochemical, Rhodopseudomonas palustris; settings: catalyzed by F182A/V355A
In short: as §2

[7] = target: T1, CYP199A4 F182A (Rhodopseudomonas palustris, UniProt Q2IU02, F183A); test: UV-visible spectral titration of substrate binding
T1 sequence (Q2IU02 1-410 F183A): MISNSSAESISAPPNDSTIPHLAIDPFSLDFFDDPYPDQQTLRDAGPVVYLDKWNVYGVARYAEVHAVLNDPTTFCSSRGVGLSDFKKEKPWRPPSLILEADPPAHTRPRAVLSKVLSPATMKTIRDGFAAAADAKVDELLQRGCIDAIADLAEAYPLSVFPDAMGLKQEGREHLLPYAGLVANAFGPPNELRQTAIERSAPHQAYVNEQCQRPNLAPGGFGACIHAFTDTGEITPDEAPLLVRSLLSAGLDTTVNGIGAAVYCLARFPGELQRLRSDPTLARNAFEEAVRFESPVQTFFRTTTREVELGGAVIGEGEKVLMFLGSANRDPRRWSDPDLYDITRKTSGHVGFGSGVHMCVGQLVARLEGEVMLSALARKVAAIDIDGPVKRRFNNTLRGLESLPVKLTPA

Q: For `COc1cc(C(=O)O)cc(OC)c1OC` [Compound 9, 3,4,5-trimethoxy benzoic acid], which “O-demethylation / conversion by the examined CYP199A4 variants (in words)” value (from here on “O-demethylation / conversion”) [1] is on record?
A: The value was “no conversions detected”.

Q: With `COc1ccccc1C(=O)O` [Compound 3, 2-methoxybenzoic acid] as the compound, how does the “O-demethylation / conversion” value [1] read?
A: The value was “no reaction product was detected”.

Q: Which results are given for `COc1ccc(C(=O)O)cc1` [Compound 1, 4-methoxybenzoic acid]?
A: reduction of catalytic activity compared with F182A [2]: 50 fold; reduction of catalytic activity compared with F182A [3]: 50 fold; TON of demethylation product [4]: 1100 μM (μM P450)^−1; catalytic turnover number (TON) of H2O2-dependent demethylation [5]: 6 μM (μM P450)^−1

Q: For `COc1ccc(C(=O)O)cc1C` [Compound 11, 3-methyl-4-methoxybenzoic acid], which TON of demethylation ([6]; P450 1 μM, substrate 2 mM, H2O2 10 mM, Tris-HCl pH 7.4, 30 °C) is on record?
A: Its TON of demethylation is 1290 μM (μM P450)^−1.

Q: Which “product formed (in words)” value ([6]; H2O2-dependent reaction) does the source give for `COc1c(C)cc(C(=O)O)cc1C` [Compound 12, 3,5-dimethyl-4-methoxy benzoic acid] here?
A: The value was “a single product (not 3,5-dimethyl-4-hydroxybenzoic acid)”.

Q: And the Kd [7]?
A: The Kd was 123 µM.

Q: For `COc1cccc(C(=O)O)c1` [Compound 2, 3-methoxybenzoic acid], which “O-demethylation / conversion” value [1] is on record?
A: Its value is “can be demethylated”.

Q: For `COc1cc(C(=O)O)ccc1O` [Compound 20, 4-hydroxy-3-methoxybenzoic acid], which “O-demethylation / conversion” value [1] is on record?
A: The value was “not demethylated”.

Q: Which “O-demethylation / conversion” value [1] does the source give for `COc1c(Cl)cc(C(=O)O)cc1Cl` [Compound 15, 3,5-dichloro-4-methoxy benzoic acid] here?
A: The value was “no conversions detected”.

Q: With `COc1ccc(C(=O)O)cc1[N+](=O)[O-]` [Compound 17, 4-methoxy-3-nitrobenzoic acid] as the compound, how does the “TON of demethylation product” value [4] read?
A: The value was 926 μM (μM P450)^−1.

Q: What about the “TON of over-oxidation product 4,5-dihydroxy-3-nitrobenzoic acid” value [4] of the same compound?
A: Its value is 416 μM (μM P450)^−1.

Q: Which “O-demethylation / conversion” value [1] does the source give for `COc1ccc(OC)c(C(=O)O)c1` [Compound 7, 2,5-dimethoxybenzoic acid] here?
A: The value was “not converted”.

Q: Which “O-demethylation / conversion” value [1] does the source give for `COc1cccc(C(=O)O)c1OC` [Compound 8, 2,3-dimethoxybenzoic acid] here?
A: The value was “not converted”.

Q: With `COc1cc(C(=O)O)cc(OC)c1O` [Compound 21, 4-hydroxy-3,5-dimethoxybenzoic acid] as the compound, how does the “O-demethylation / conversion” value [1] read?
A: The value was “did not convert”.

Q: For `COc1cc(OC)cc(C(=O)O)c1` [Compound 6, 3,5-dimethoxybenzoic acid], which “O-demethylation / conversion” value [1] is on record?
A: Its value is “can be demethylated”.
